Source: PubChem (Sanford-Burnham Center for Chemical Genomics)
Compounds with a hit are over-represented: about 1.6% of the library has one in this group of screens.
PPC-1+TRAIL kill – compounds killing PPC-1 cancer cells with TRAIL present, primary screen, TRAIL potentiator project, ATPLite luminescence, uHTS; cell killing (% activity), % at 4 µM or 5 µM; AID 1443, 2008; PPC-1 cells + TRAIL, ATPLite viability luminescence; 0.41% of 220,000 active;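 active = cell killing above 50% in the first pass at 4 µM, then a duplicate retest at 5 µM averaging 50% or more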
FLuc act counter – FLuc activators, initial screening, artefact control for FLuc-dependent activation tests, biochemical, ATPlite luminescence; Luciferin 4-monooxygenase (Photinus pyralis), P08659; ATPlite luciferase biochemical, 10 min; 0 = ATP-free wells, 1 = DMSO control; activation factor at 10 µM; 200,000 tested, under 10 active; AID 1027, 2008;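 active = luciferase activation factor, scaled between plate controls, of at least 2 with compound at 10 µM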
Target sequence (P08659 whole entry, looked up): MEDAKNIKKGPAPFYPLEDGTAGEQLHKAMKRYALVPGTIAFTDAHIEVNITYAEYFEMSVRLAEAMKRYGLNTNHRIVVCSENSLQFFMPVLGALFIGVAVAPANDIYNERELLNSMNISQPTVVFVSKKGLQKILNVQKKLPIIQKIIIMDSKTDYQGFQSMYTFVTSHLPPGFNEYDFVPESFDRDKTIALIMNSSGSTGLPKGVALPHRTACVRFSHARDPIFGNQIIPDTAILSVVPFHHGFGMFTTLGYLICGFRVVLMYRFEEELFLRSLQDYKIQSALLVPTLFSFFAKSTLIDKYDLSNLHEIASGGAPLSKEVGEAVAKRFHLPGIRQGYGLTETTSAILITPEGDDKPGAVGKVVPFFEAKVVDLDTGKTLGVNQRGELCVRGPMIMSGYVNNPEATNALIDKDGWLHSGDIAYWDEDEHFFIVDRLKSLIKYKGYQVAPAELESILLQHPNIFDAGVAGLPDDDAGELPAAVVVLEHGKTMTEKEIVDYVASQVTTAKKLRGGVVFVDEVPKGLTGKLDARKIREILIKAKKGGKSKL
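Assay system: Luciferase/luciferin detection reagent, cell-free biochemical luciferase assay / Also added: ATP substrate / Schedule: 10 min at ambient temperature / Measured by: luminescence measurement of luciferase light output / Benchmarks: low control with PBS replacing ATP, high control enzyme plus ATP without compound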
TRAIL sens C8 – viability loss with TRAIL in NB7+C8 cells, primary screen, TRAIL sensitizer project, cell-based, ATPlite luminescence; AID 624354, 2012; inhibition (viability loss, TRAIL sensitization), % at 10 µM; 1% of 360,000 active;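 active = compounds causing at least 50% loss of cell viability in the single-dose screen, relative to plate controls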
FLuc inhib CS – firefly luciferase enzyme inhibitors, primary screen, artefact control for luciferase-based inhibitor screens, biochemical, luminescence, ATPLite; 1.5% of 200,000 active; inhibition, % at 10 µM; 10 min; AID 1006, 2008; Luciferin 4-monooxygenase (Photinus pyralis), P08659;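 active = inhibition above about 50% when tested at 10 µM, limit read from the data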
PPC1 cytotox – cytotoxicity in PPC-1 cells, confirmation, cytotoxicity control for TRAIL apoptosis potentiator project, cell-based, ATP content luminescence | shares compounds with PPC-1+TRAIL kill | PPC-1 viability, ATPlite luminescence, overnight | cytotoxicity, % at 5 µM | 50% of 1,200 active | AID 1447, 2008;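 active = reconfirmed compounds whose average cytotoxicity reaches 50% or more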
Numbers stand for hits; – = inactive; · = no result given.

SMILES	PPC-1+TRAIL kill	FLuc act counter	TRAIL sens C8	FLuc inhib CS	others
Cc1nc2c(=O)n(C)c(=O)nc-2n(C)n1	65.7	–	96.3	–	PPC1 cytotox=62.3
CC12CCC(O)CC1CCC1C2CCC2(C)C(C3=CC(=O)OC3)C(O)CC12O (stereo not drawn)	·	·	57.6	·
CN(C)CC(C(=O)Cc1ccccc1)c1ccccc1 (stereo not drawn)	·	·	63.5	·
CN1C(=O)C(C2c3ccccc3C(=O)N2Cc2ccc([N+](=O)[O-])cc2)C(=O)N(C)C1=O (stereo not drawn)	–	–	–	–
CC(=O)O[C@H]1C[C@@H]2OC3C=C(C)CCC3(C)[C@@]1(C)[C@@]21CO1 (stereo partly drawn)	·	·	–	·
Cc1cccc(CN(C)C)c1OC(=O)N(C)C	–	–	–	–	PPC1 cytotox=–
C[C@]12CC[C@H](O)CC1=CCC1C2CC[C@@]2(C)C1C[C@@H]1CC(=O)O[C@@H]12 (stereo partly drawn)	·	·	–	·
C=C(C=O)C[C@@H]1C[C@H](O)C2OC3C[C@]4(C)OC5/C=C\CC6OC7C(CC=CCC6OC5CCCC4OC3CC2O1)OC1CC2OC3CC(=O)OC3C[C@@H](C)C[C@@]2(C)OC1C[C@@H]7C (stereo partly drawn)	77.9	·	·	·	PPC1 cytotox=77.4
CNc1ccc2oc(C[C@H]3O[C@@]4(CC[C@H]3C)O[C@H]([C@H](C)C(=O)c3ccc[nH]3)[C@H](C)C[C@H]4C)nc2c1C(=O)O	–	·	82.6	·	PPC1 cytotox=–
CCC1(CCC(C)C)C(=O)NC(=S)NC1=O	·	·	–	·
COc1ccccc1-n1c(-c2cccs2)nc2ccccc2c1=O	–	–	–	–
C[C@@H]1CN([C@@H](C)CO)C(=O)CCCn2nncc2CO[C@H]1CN(C)C(=O)Oc1cccc2ccccc12	·	·	–	·
C[C@H](CO)N1C[C@H](C)[C@@H](CN(C)C(=O)Oc2ccc3ccccc3c2)OCc2cnnn2CCCC1=O	·	·	–	·
O=C(O)C(Br)CBr (stereo not drawn)	·	·	–	·
CN(C)Cc1ccccc1OC(=O)N(C)C	–	–	–	–
CCN1CCN(CC(c2ccccc2)c2ccccc2)CC1	·	·	–	·
C=CC[N+]1(C)C2CCC1CC(O)C2 (stereo not drawn)	–	–	–	–
COC(=O)C1=C(c2ccc(F)cc2OCc2ccccc2)C[C@@H]2CC[C@H]1N2C(=O)NC1Cc2ccccc2C1	·	·	–	·
CCOc1ccc(C2CC(c3c(O)n(C)c(=O)n(C)c3=O)=NN2)cc1 (stereo not drawn)	69.0	·	73.9	·	PPC1 cytotox=71.2
CN1CCN(c2ccc([N+](=O)[O-])c3no[n+]([O-])c23)CC1	78.0	·	94.6	·	PPC1 cytotox=80.2
CC(=O)OC1CC(OC2C(O)CC(OC3C(O)CC(OC4CCC5(C)C(CCC6C5CC(O)C5(C)C(C7=CC(=O)OC7)CCC65O)C4)OC3C)OC2C)OC(C)C1OC1OC(CO)C(O)C(O)C1O (stereo not drawn)	·	·	66.5	·
C[C@@H]([C@@H](O)c1ccccc1)N(C)C(=O)Cc1ccccc1	·	·	–	·
CN1C(=O)C(C2c3ccccc3C(=O)N2Cc2ccccc2)C(=O)N(C)C1=O (stereo not drawn)	–	–	–	–	PPC1 cytotox=–
C=C(C)C(Cc1c(OC)ccc(C(=O)/C=C/c2ccc(O)cc2)c1O)OO (stereo not drawn)	·	·	–	·
COC1C(O)C(C)OC(OC2CCC3(C)C(CCC4C3C(O)CC3(C)C(C5=CC(=O)OC5)CCC43O)C2)C1O (stereo not drawn)	·	·	68.1	·
SMILES	PPC-1+TRAIL kill	FLuc act counter	TRAIL sens C8	FLuc inhib CS	others
Cc1ccc2nc(N3CCN(C)CC3)[nH]c2c1	–	–	–	–	PPC1 cytotox=–
CCCCC1C(=O)NC(=S)NC1=O	–	–	·	–
COC(C)(C)CCCC(C)C/C=C/C(C)=C/C(=O)OC(C)C (stereo not drawn)	·	·	–	·
CC1CC(C)CN(CC(=O)c2ccc(OC(F)F)cc2)C1 (stereo not drawn)	–	–	–	–
C[C@]12CC[C@H](O)C[C@H]1CC[C@@H]1[C@@H]2C[C@@H](O)[C@]2(C)[C@@H](C3=CC(=O)OC3)CC[C@]12O	·	·	56.0	·
CO[C@H]1C=C2CCN(C)[C@H]2C2c3cc4c(cc3C(=O)O[C@@H]21)OCO4 (stereo partly drawn)	·	·	–	·
CC(=O)OC1CC2OC3C=C(C)CCC3(C)C1(C)C21CO1 (stereo not drawn)	·	·	57.6	·
O=C1C(=O)c2ccccc2-c2ccccc21	67.8	–	95.2	–	PPC1 cytotox=63.1
CC(C)N1CCN(Cc2ccc3c(c2)OCCO3)CC1CCO (stereo not drawn)	–	–	–	–	PPC1 cytotox=–
C[C@H]1CC[C@@H]2[C@@H](C)[C@H]3[C@H](C[C@H]4[C@@H]5CC=C6C[C@@H](O[C@@H]7O[C@H](CO)[C@H](O)[C@H](O[C@@H]8O[C@H](CO)[C@@H](O)[C@H](O)[C@H]8O)[C@H]7O[C@@H]7O[C@@H](C)[C@H](O)[C@@H](O)[C@H]7O)CC[C@]6(C)[C@H]5CC[C@]34C)N2C1	–	–	–	–
CC(C)N1CCN(Cc2cc3c(cc2Cl)OCO3)CC1CCO (stereo not drawn)	–	·	–	·
Cc1cc([N+](=O)[O-])c2ccccc2[n+]1[O-]	93.5	·	–	·	PPC1 cytotox=90.8
CN[C@@H](C)[C@@H](O)c1ccccc1	·	·	–	·
CN1CCN(c2nc(N)cc(=O)[nH]2)CC1	–	·	–	·
C[C@@H]1O[C@@H](O[C@H]2C[C@@H](O)[C@]3(CO)[C@@H]4C(CC[C@]3(O)C2)[C@@]2(O)CC[C@H](C3COC(=O)C3)[C@@]2(C)C[C@H]4O)[C@H](O)[C@H](O)[C@H]1O (stereo partly drawn)	·	·	–	·
CC12CCC(O)CC1CCC1C2CCC2(C)C(C3=CC(=O)OC3)CCC12O (stereo not drawn)	·	·	64.0	·
CC12CC[C@H]3[C@@H](CCC4(O)C[C@H](O)CCC34/C=N/NC(=O)Cc3ccccc3)C1(O)CCC2C1=CC(=O)OC1 (stereo partly drawn)	–	·	–	·
C[C@]12CC[C@H](O)C[C@H]1CC[C@@H]1[C@@H]2CC[C@]2(C)[C@@H](C3=CC(=O)OC3)CC[C@]12O	·	·	–	·
O=C(c1ccccc1)C(CN1CCCC1)c1ccccc1 (stereo not drawn)	57.4	–	–	–
Cn1cc(C(=O)OCC(=O)NC2(C#N)CCCC2)c2ccccc21	·	·	–	·
